Calls of active or inactive are those of the source. The calls are words filed in the database; no cut-off is given here.
Key:
[1] = target: Amyloid-beta precursor protein (Homo sapiens, UniProt P05067); assay: Displacement of [125I]IMPY from amyloid beta (1 to 42) (unknown origin) after 3 hrs by gamma counting analysis
How it was run: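 Test compound ranged over 10^-4 to 10^-8.5 in ethanol, in 0.05% BSA, 1 mL total. Incubation was 3 h at room temperature, then GF/B filtration and gamma counting. IC50 came from three independent experiments, and Ki was derived by Cheng–Prusoff.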

Mus musculus [2] = species: Mus musculus; assay: Binding affinity to amyloid beta in transgenic C57BL/6 mouse hippocampus harboring APPswe and PSEN1 double mutation at 185 to 370 kBq after 1 hr by thioflavin-S staining-based assay; assay type: tissue-based; settings: tested as the 18F-labelled form
How it was run: (§1)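 Paraffin-embedded brain sections from male APPswe/PSEN1 transgenic C57BL6 mice (11 months old) and wild-type C57BL6 controls (11 months old) were incubated with [18F] tracer (185–370 kBq) for 1 h at room temperature, washed with 40% EtOH, dried and exposed to an imaging plate for 1 h. Plaques were confirmed on the same sections by thioflavin-S (0.125%) fluorescent staining.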

Mus musculus [3] = species: Mus musculus; assay: Binding affinity to amyloid beta in transgenic C57BL/6 mouse hippocampus harboring APPswe and PSEN1 double mutation at 185 to 370 kBq after 1 hr by autoradiographic analysis; assay type: tissue-based; settings: tested as the 18F-labelled form; how it was run: as §1
Mus musculus [4] = species: Mus musculus; assay: Binding affinity to amyloid beta in transgenic C57BL/6 mouse cortex harboring APPswe and PSEN1 double mutation at 185 to 370 kBq after 1 hr by thioflavin-S staining-based assay; settings: tested as the 18F-labelled form; how it was run: as §1
Mus musculus [5] = species: Mus musculus; assay: Binding affinity to amyloid beta in transgenic C57BL/6 mouse cerebellum harboring APPswe and PSEN1 double mutation at 185 to 370 kBq after 1 hr by thioflavin-S staining-based assay; assay type: tissue-based; settings: tested as the 18F-labelled form; how it was run: as §1
Mus musculus [6] = species: Mus musculus; assay: Binding affinity to amyloid beta in transgenic C57BL/6 mouse cortex harboring APPswe and PSEN1 double mutation at 185 to 370 kBq after 1 hr by autoradiographic analysis; settings: tested as the 18F-labelled form; how it was run: as §1
Mus musculus [7] = species: Mus musculus; assay: Binding affinity to amyloid beta in transgenic C57BL/6 mouse cerebellum harboring APPswe and PSEN1 double mutation at 185 to 370 kBq after 1 hr by autoradiographic analysis; assay type: tissue-based; settings: tested as the 18F-labelled form; how it was run: as §1
Mus musculus [8] = species: Mus musculus; assay: Binding affinity to amyloid beta in wild-type C57BL/6 mouse brain at 185 to 370 kBq after 1 hr by autoradiographic analysis; assay type: tissue-based; settings: tested as the 18F-labelled form; how it was run: as §1
Brain = assay: Ratio of drug level in brain after 2 mins to drug level in brain after 60 mins in ICR mouse; assay type: ADME, tissue-based; settings: in vivo
How it was run: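 Male normal ICR mice (5 weeks old), n = 5 per time point, received a tail-vein injection of [18F] tracer (740–1110 kBq/mL) in saline containing 10% EtOH. Mice were sacrificed at 2, 10, 30 and 60 min. Organs were removed, weighed and gamma-counted, and data were expressed as %ID/g.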

[9] = Ratio of drug level in brain to blood in ICR mouse after 2 mins; assay type: ADME, tissue-based; settings: brain and blood, read-out: BBR
How it was run: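 Male ICR mice (5 weeks) received the ¹⁸F tracer (740–1110 kBq/mL) in saline with 10% EtOH by tail-vein injection. Five mice per time point were sacrificed at 2, 10, 30 and 60 min. Organs were removed, weighed and gamma-counted, and expressed as %ID/g. The ratio is brain %ID/g over blood %ID/g at 2 min.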

Amyloid-beta precursor protein, sequence (P05067 whole entry): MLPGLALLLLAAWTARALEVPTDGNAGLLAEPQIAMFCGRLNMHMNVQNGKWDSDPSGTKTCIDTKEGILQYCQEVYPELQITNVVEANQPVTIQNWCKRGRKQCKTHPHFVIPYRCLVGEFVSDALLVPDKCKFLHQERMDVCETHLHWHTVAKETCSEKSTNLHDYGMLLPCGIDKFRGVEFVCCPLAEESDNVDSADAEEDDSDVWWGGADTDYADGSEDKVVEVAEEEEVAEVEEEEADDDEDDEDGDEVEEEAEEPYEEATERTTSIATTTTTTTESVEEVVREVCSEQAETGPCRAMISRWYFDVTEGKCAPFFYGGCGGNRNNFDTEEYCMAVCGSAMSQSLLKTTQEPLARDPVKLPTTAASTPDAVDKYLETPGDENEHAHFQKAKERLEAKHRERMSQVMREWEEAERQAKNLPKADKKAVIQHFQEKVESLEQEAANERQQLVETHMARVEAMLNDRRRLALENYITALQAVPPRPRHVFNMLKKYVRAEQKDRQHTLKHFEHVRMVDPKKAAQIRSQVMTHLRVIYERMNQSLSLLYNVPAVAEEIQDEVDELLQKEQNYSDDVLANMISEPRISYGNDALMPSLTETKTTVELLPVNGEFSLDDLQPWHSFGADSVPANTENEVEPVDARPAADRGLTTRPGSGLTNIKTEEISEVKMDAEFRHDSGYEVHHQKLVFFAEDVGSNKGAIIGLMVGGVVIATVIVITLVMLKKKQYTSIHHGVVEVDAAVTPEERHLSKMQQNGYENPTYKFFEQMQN

Ki [1]	Activity (Mus musculus [2])	Activity (Mus musculus [3])	Activity (Mus musculus [4])	Activity (Mus musculus [5])	Activity (Mus musculus [6])	Activity (Mus musculus [7])	Activity (Mus musculus [8])	Ratio (Brain)	Kp at 2 min [9]	Structure (SMILES)
28.4 nM	Active	Active	Active	Active	Active	Active	inactive	–	–	CN(CCF)c1ccc(-c2cc3ccccc3[nH]2)cc1
–	–	–	–	–	–	–	–	1.68	0.19	CN(C)c1ccc(-c2cc3cc([125I])ccc3[nH]2)cc1
1100 nM	–	–	–	–	–	–	–	–	–	Cn1c(-c2ccc(NCCCF)cc2)cc2ccccc21

From ChEMBL document CHEMBL2396535, “Synthesis and biological evaluation of 18F-labled 2-phenylindole derivatives as PET imaging probes for β-amyloid plaques” (Bioorg Med Chem, 2013)
